Source: PubChem BioAssay
proKLK7 act: activates the human kallikrein-7 zymogen. P49862. purified proKLK7, EDANS-DABCYL substrate fluorescence; 100% is mature enzyme control, 0% vehicle. activation, % at 7 µM. 370,000 compounds, 0.9% hits;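 active means activation above the mean of all tested compounds plus 3 SD, computed per campaign excluding outliers beyond control limits, cut at about 13% in these data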
MEX-5 binding: C. elegans MEX-5 TCR-2 RNA binding activity; MEX-5/FITC-TCR2 RNA binding, fluorescence polarization; stronger effect = lower value; activity score (negative = inhibition of binding), % at 10 µM; 300,000 compounds, 0.38% hits; AID 1832;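 active means inhibition past about -25% in most replicates, and total fluorescence under double the plate's negative control median, limit read from the data; inconclusive means replicates evenly split on the limit, or fluorescence at least double controls; inactive means too little inhibition in most replicates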;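 further: 0% = DMSO and -100% = 5 µM competing unlabeled TCR2 RNA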
Target sequence (Q9XUB2 whole entry, looked up): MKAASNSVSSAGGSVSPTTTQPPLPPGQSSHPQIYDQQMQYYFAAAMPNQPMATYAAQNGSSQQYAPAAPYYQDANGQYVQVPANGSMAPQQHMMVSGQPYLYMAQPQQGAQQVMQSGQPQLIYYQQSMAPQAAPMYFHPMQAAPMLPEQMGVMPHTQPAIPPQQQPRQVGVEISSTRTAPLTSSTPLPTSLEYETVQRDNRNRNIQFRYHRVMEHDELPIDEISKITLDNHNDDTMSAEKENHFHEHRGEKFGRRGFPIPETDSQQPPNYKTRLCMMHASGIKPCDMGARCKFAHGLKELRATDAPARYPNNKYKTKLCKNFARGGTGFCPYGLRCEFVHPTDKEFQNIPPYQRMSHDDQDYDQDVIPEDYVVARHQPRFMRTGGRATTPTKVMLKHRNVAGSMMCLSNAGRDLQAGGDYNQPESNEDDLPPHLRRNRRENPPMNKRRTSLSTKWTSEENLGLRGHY
Runt-CBFb FRET: blocks binding of human RUNX1 Runt domain to CBFb; Q01196+Q13951; Cerulean-Runt/Venus-CBFb FRET ratio 530/480, 1 h; inhibition, % at 20 µM; 220,000 compounds, 0.46% hits; AID 1496;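 active means inhibition over about 50% at 20 µM in the single-dose screen, limit read from the data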;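 further: 0% = DMSO wells and 100% = excess unlabeled CBFb competitor control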
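Schedule: protein complex preformed 1 h, compound exposure 1 h, room temperature, dark; test system: Cerulean-labeled Runt domain protein; amount: 100 nM per protein; buffer or medium: Tris 50 mM pH 7.5, KCl, K2SO4, 0.01% BSA; read-out: loss of energy transfer signal; detection: FRET fluorescence; controls: 5 µM unlabeled CBFb as full-inhibition high control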
Runt-SMMHC FRET: blocks binding of human RUNX1 Runt domain to CBFb-SMMHC; Cerulean-Runt/Venus-CBFb-SMMHC FRET ratio 530/480, 1 h; inhibition, % at 20 µM; 220,000 compounds, 0.74% hits; AID 1434;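 active means mean inhibition across duplicate retests at 20 µM reaching about 50%, limit read from the data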;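 further: 0% = DMSO wells and 100% = wells with excess untagged CBFb-SMMHC; inhibitors lower the FRET ratio by blocking Runt binding to CBFb-SMMHC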
RanGTP-Imp inh: inhibitors of RanGTP-importin-beta interaction, primary screen, biochemical, FRET, CFP-Ran, YFP-importin-beta, homogeneous; cell-free CFP-Ran/YFP-importin-beta FRET ratio; inhibition, % (test concentration not listed); 300,000 compounds, 1.1% hits; AID 2216;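 active means more than half of the replicate wells show a fall in the fluorescence ratio signal beyond about 16%, limit read from the data, passing the limit was not always enough; inconclusive means exactly half of the replicate wells pass the set limit; inactive means fewer than half of replicates pass the limit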;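 further: 0% = DMSO wells and 100% = Ran loaded with GDP instead of GTP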
proKLK7 act conf: proKLK7 activation, confirmation; shares compounds with proKLK7 act; purified proKLK7, EDANS-DABCYL substrate fluorescence; scaled: vehicle 0, mature enzyme 100; activation, % at 7 µM; 3,200 compounds, 68% hits; AID 686949;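 active means activation, as change over the incubation, above the mean of all tested compounds plus 3 SD, cut at about 13% in these data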
EDANS interfere: counter-screen for kallikrein-7 activators: EDANS-DABCYL optical interference | shares compounds with proKLK7 act | EDANS-DABCYL substrate fluorescence interference, no enzyme, 4 h; solvent 0%, active enzyme control 100% | activation, % at 7 µM | 3,200 compounds, 80% hits | AID 686952;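 active means activation above the all-compound mean plus 3 SD, ignoring values outside control-based bounds, cut at about 4.8% in these data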;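 further: value is the 4 h activation minus the activation read at time zero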
K7 EDANS ctr: EDANS fluorescence interference in dose response, no enzyme; shares compounds with proKLK7 act; EDANS-DABCYL peptide fluorescence interference; EC50, µM; 250 compounds, 20% hits;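 active means compounds that raise the fluorescence signal in this interference counterscreen, with EC50 at or below 10 µM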;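 further: intact quenched peptide substrate alone read at 355 nm excitation and 520 nm emission; signal is fluorescence gain from T0 to T4 after four hours at room temperature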
* = called active by the depositor. Most compounds without a hit are left out; they make up all but 2.1% or so of the library.

Screening CCOC(=O)[C@]12CCC=C1N(Cc1ccccc1)C(=O)[C@H](CC(=O)NCC1CCCCC1)C2 returned proKLK7 act 0.
Screening COc1ccc(C2Nc3ccccc3C(=O)N2NS(=O)(=O)c2ccccc2)c(OC)c1 (centres undefined) returned proKLK7 act 18*, MEX-5 binding -2, RanGTP-Imp inh 9, proKLK7 act conf 35* and EDANS interfere 32*.
Screening COc1cc2ccccc2nn1 returned proKLK7 act 23*, MEX-5 binding 3, Runt-CBFb FRET 10, Runt-SMMHC FRET 82*, RanGTP-Imp inh 65*, proKLK7 act conf 33* and EDANS interfere 39*.
COc1ccc(-c2cc(C(=O)Nc3ccc(C(N)=O)cc3)c3ccccc3n2)cc1OC was read as proKLK7 act 18*, MEX-5 binding 2, Runt-CBFb FRET -27, Runt-SMMHC FRET -4, RanGTP-Imp inh -4, proKLK7 act conf -34 and EDANS interfere -29.
Screening Cc1ccc(S(=O)(=O)NC(CC(C)C)C(=O)Oc2ccc3c4c(c(=O)oc3c2)CCC4)cc1 (centres undefined) returned proKLK7 act 49*, MEX-5 binding -1, Runt-CBFb FRET 0, Runt-SMMHC FRET 15, RanGTP-Imp inh -4, proKLK7 act conf 90* and EDANS interfere 77*.
`C/C(CCc1ccco1)=N\NC(=O)CNc1cccc2ccccc12` gave proKLK7 act 33*, MEX-5 binding -1, Runt-CBFb FRET 6, Runt-SMMHC FRET -10, RanGTP-Imp inh inconclusive, proKLK7 act conf 8 and EDANS interfere 6.1*.
`Cc1ccc(-c2cc(C(=O)NCCN3CCOCC3)c3ccccc3n2)o1` gave proKLK7 act 49*, MEX-5 binding 1, proKLK7 act conf 49* and EDANS interfere 66*.
CCc1cc2c(=O)c(-c3nc4ccccc4n3C)coc2c(CN2CCCC(C)C2)c1O (centres undefined) was read as proKLK7 act 8, MEX-5 binding 1 and RanGTP-Imp inh 7.
Screening Cc1ccc(-c2cc(C(=O)NN=Cc3c4ccccc4cc4ccccc34)[nH]n2)cc1C returned proKLK7 act -3.
For CO/N=C/c1cc([N+](=O)[O-])ccc1Sc1ccc(C)cc1 the results were proKLK7 act 0, MEX-5 binding -1, Runt-CBFb FRET -2, Runt-SMMHC FRET -10 and RanGTP-Imp inh 2.
Screening COC(=O)C1=CNC=C(C(=O)OC)C1c1cccc2ccccc12 returned proKLK7 act -1, MEX-5 binding 4 and RanGTP-Imp inh 0.
CCOC(=O)CNC(=O)N(C)[C@H]1C[C@H]2c3[nH]c4ccccc4c3CCN2C(=O)[C@H]1[C@H](C)O was read as proKLK7 act 73*, proKLK7 act conf 11 and EDANS interfere 9.8*.
`NC(=NCc1ccccc1)C(N=Nc1ccccc1)C(=O)NCc1ccccc1` (centres undefined) gave proKLK7 act 1.
`O=C(O)c1cn(-c2ccc(F)cc2)c2cc(N3CCNCC3)c(F)cc2c1=O` gave proKLK7 act 15*, proKLK7 act conf 6 and EDANS interfere 4.
Screening O=C(CN1CCN(S(=O)(=O)c2ccc(F)c(Cl)c2)CC1)N1CCOCC1 returned proKLK7 act 1.
